pIC50: −log10 of the molar value.
Assays:
Influenza A virus [1] = experiment: Antiviral activity against Influenza A Puerto Rico/8/34/H1N1 infected in human A549 cells assessed as inhibition of viral replication after 24 hrs by hemagglutination assay; assay type: functional, organism-based; conditions: A/Puerto Rico/8/1934(H1N1), A549, 24 h
[2] = Selectivity index, ratio of CC50 for human Huh-7 cells to IC50 for West Nile virus lineage 1 (Italy/2009) infected in pre-seeded Huh-7 cells assessed as inhibition of viral replication incubated for 48 hrs by immunodetection based plaque reduction assay; assay type: toxicity, cell-based; conditions: read-out: Selectivity Index
[3] = Cytotoxicity against human Huh-7 cells assessed as reduction in cell viability by Celltiter-Glo luminescent cell viability assay; assay type: cell-based; conditions: Huh-7 cells
In short: (§1)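 Compound-exposed cells assessed by CellTiter-Glo luminescence versus DMSO control; CC50 from dose-response.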

dengue virus type 2 [4] = experiment: Antiviral activity against Dengue virus serotype 2 New Guinea C infected in pre-seeded Huh-7 cells assessed as inhibition of viral replication incubated for 72 hrs by immunodetection based plaque reduction assay; assay type: functional, organism-based; conditions: Huh-7, 72 h
[5] = Selectivity index, ratio of CC50 for human A549 cells to IC50 for Influenza A Puerto Rico/8/34/H1N1 infected in human A549 cells; assay type: toxicity, cell-based; conditions: read-out: Selectivity Index
In short: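 MDCK or A549 cells (2.5 × 10⁵/well) infected with A/Puerto Rico/8/34 H1N1 for 1 h at 37 °C, then washed. Compound (0.5–20 μM) added in 2% FBS medium for 24 h, with DMSO final ≤0.2%. Virus in supernatants read by hemagglutination. CC₅₀ by MTT (2 × 10⁴ cells/well, same concentrations, 24 h, absorbance 570 nm). SI = CC₅₀/IC₅₀.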

[6] = Cytotoxicity against human A549 cells assessed as reduction in cell viability measured after 24 hrs by MTT assay; assay type: cell-based; conditions: A549 cells
[7] = Selectivity index, ratio of CC50 for human Huh-7 cells to IC50 for Dengue virus serotype 2 New Guinea C infected in pre-seeded Huh-7 cells assessed as inhibition of viral replication incubated for 72 hrs by immunodetection based secondary yield reduction assay; assay type: toxicity, cell-based; conditions: read-out: Selectivity Index
[8] = Cytotoxicity against MDCK cells assessed as reduction in cell viability measured after 24 hrs by MTT assay; assay type: cell-based, Canis lupus familiaris; conditions: dog, MDCK cells
[9] = Selectivity index, ratio of CC50 for human Huh-7 cells to IC50 for West Nile virus lineage 1 (Italy/2009) infected in pre-seeded Huh-7 cells assessed as inhibition of viral replication incubated for 48 hrs by immunodetection based direct yield reduction assay; assay type: toxicity, cell-based; conditions: read-out: Selectivity Index
In short: (§2)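 Direct yield reduction in Huh7 cells (7000/well), infected with 50 TCID₅₀ of DENV or ZIKV, or 25 TCID₅₀ of WNV. Adsorption 1 h at 37 °C, then virus removed and serial compound dilutions added. Incubated 72 h (DENV, ZIKV) or 48 h (WNV). Viral antigen immunodetected on the monolayer. IC₅₀ by non-linear regression, mean of three experiments. SI = CC₅₀ (Huh7, CellTiter-Glo luminescence)/IC₅₀.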

Zika virus [10] = experiment: Antiviral activity against Zika virus H/PF/2013 infected in pre-seeded Huh-7 cells assessed as inhibition of viral replication incubated for 72 hrs by immunodetection based secondary yield reduction assay; assay type: functional, organism-based; conditions: H/PF/2013, Huh-7, 72 h
Zika virus [11] = experiment: Antiviral activity against Zika virus H/PF/2013 infected in pre-seeded Huh-7 cells assessed as inhibition of viral replication incubated for 72 hrs by immunodetection based direct yield reduction assay; assay type: functional, organism-based; conditions: H/PF/2013, Huh-7, 72 h; in short: as §2
[12] = Selectivity index, ratio of CC50 for human Huh-7 cells to IC50 for Zika virus H/PF/2013 infected in pre-seeded Huh-7 cells assessed as inhibition of viral replication incubated for 72 hrs by immunodetection based secondary yield reduction assay; assay type: toxicity, cell-based; conditions: read-out: Selectivity Index
[13] = (§3) Cytotoxicity against African green monkey Vero E6 cells infected with SARS-COV-2 by celltiter-glo luminescent cell viability assay; assay type: cell-based, Vero C1008; conditions: chlorocebus sabaeus, Vero E6 cells infected with SARS-COV-2; in short: as §1
[14] = Selectivity index, ratio of CC50 for human Huh-7 cells to IC50 for Zika virus H/PF/2013 infected in pre-seeded Huh-7 cells assessed as inhibition of viral replication incubated for 72 hrs by immunodetection based direct yield reduction assay; assay type: toxicity, cell-based; conditions: read-out: Selectivity Index; in short: as §2
dengue virus type 2 [15] = experiment: Antiviral activity against Dengue virus serotype 2 New Guinea C infected in pre-seeded Huh-7 cells assessed as inhibition of viral replication incubated for 72 hrs by immunodetection based direct yield reduction assay; assay type: functional, organism-based; conditions: Dengue virus, New Guinea C, Huh-7, 72 h; read-out: IC50
SARS-CoV-2 [16] = experiment: Antiviral activity against SARS-COV 2 infected in monkey Vero E6 cells assessed as inhibition of viral replication at MOI of 0.01 and incubated after 2 hrs post infection for 48 hrs by direct yield reduction assay; assay type: functional, organism-based; conditions: Severe acute respiratory syndrome coronavirus 2, Vero C1008
[17] = Selectivity index, ratio of CC50 for human Huh-7 cells to IC50 for Dengue virus serotype 2 New Guinea C infected in pre-seeded Huh-7 cells assessed as inhibition of viral replication incubated for 72 hrs by immunodetection based plaque reduction assay; assay type: toxicity, cell-based; conditions: read-out: Selectivity Index
Influenza A virus [18] = experiment: Antiviral activity against Influenza A Puerto Rico/8/34/H1N1 infected in MDCK cells assessed as inhibition of viral replication measured in supernatants of infected cells after 24 hrs by hemagglutination assay; assay type: functional, organism-based; conditions: A/Puerto Rico/8/1934(H1N1)
West Nile virus [19] = experiment: Antiviral activity against West Nile virus lineage 1 (Italy/2009) infected in pre-seeded Huh-7 cells assessed as inhibition of viral replication incubated for 48 hrs by immunodetection based direct yield reduction assay; assay type: functional, organism-based; conditions: West Nile virus, lineage 1 (Italy/2009), Huh-7, 48 h; read-out: IC50
[20] = Selectivity index, ratio of CC50 for human Huh-7 cells to IC50 for Zika virus H/PF/2013 infected in pre-seeded Huh-7 cells assessed as inhibition of viral replication incubated for 72 hrs by immunodetection based plaque reduction assay; assay type: toxicity, cell-based; conditions: read-out: Selectivity Index
Zika virus [21] = experiment: Antiviral activity against Zika virus H/PF/2013 infected in pre-seeded Huh-7 cells assessed as inhibition of viral replication incubated for 72 hrs by immunodetection based plaque reduction assay; assay type: functional, organism-based; conditions: H/PF/2013, Huh-7, 72 h
[22] = Selectivity index, ratio of CC50 for human Huh-7 cells to IC50 for Dengue virus serotype 2 New Guinea C infected in pre-seeded Huh-7 cells assessed as inhibition of viral replication incubated for 72 hrs by immunodetection based direct yield reduction assay; assay type: toxicity, cell-based; conditions: read-out: Selectivity Index; in short: as §2
West Nile virus [23] = experiment: Antiviral activity against West Nile virus lineage 1 (Italy/2009) infected in pre-seeded Huh-7 cells assessed as inhibition of viral replication incubated for 48 hrs by immunodetection based plaque reduction assay; assay type: functional, organism-based; conditions: Huh-7, 48 h
SARS-CoV-2 [24] = experiment: Antiviral activity against SARS-COV 2 infected in human Calu-3 cells assessed as inhibition of viral replication at MOI of 0.01 and incubated after 2 hrs post infection for 48 hrs by direct yield reduction assay; assay type: functional, organism-based; conditions: Severe acute respiratory syndrome coronavirus 2, Calu-3
[25] = Selectivity index, ratio of CC50 for human Calu-3 cells infected with SARS-COV-2 to IC50 for SARS-COV 2 infected in human Calu-3 cells; assay type: toxicity, cell-based; conditions: read-out: Selectivity Index
[26] = (§4) Cytotoxicity against human Calu-3 cells infected with SARS-COV-2 by celltiter-glo luminescent cell viability assay; assay type: cell-based; conditions: Calu-3 cells infected with SARS-COV-2; in short: as §1
SARS-CoV-2 [27] = experiment: Antiviral activity against SARS-COV 2 infected in human Calu-3 cells assessed as inhibition of viral replication at MOI of 0.01 followed by removal of test compound after cell virus adsorption incubated for 72 hrs by ENTRY-DYRA method; assay type: functional, organism-based; conditions: Severe acute respiratory syndrome coronavirus 2, Calu-3, 72 h
SARS-CoV-2 [28] = experiment: Antiviral activity against SARS-COV 2 infected in human Caco-2 cells assessed as inhibition of viral replication at MOI of 0.01 and incubated after 2 hrs post infection for 48 hrs by immunodetection assay; assay type: functional, organism-based; conditions: Severe acute respiratory syndrome coronavirus 2, Caco-2
SARS-CoV-2 [29] = experiment: Antiviral activity against SARS-COV 2 infected in human Huh-7 cells assessed as inhibition of viral replication at MOI of 0.01 and incubated after 2 hrs post infection for 48 hrs by direct yield reduction assay; assay type: functional, organism-based; conditions: Severe acute respiratory syndrome coronavirus 2, Huh-7
[30] = Selectivity index, ratio of CC50 for African green monkey Vero E6 cells infected with SARS-COV-2 to IC50 for SARS-COV 2 infected in monkey Vero E6 cells; assay type: toxicity, cell-based, Vero C1008; conditions: read-out: Selectivity Index
[31] = Selectivity index, ratio of CC50 for human Caco-2 cells infected with SARS-COV-2 to IC50 of SARS-COV 2 infected in human Caco-2 cells; assay type: toxicity, cell-based; conditions: read-out: Selectivity Index
Caco-2 = experiment: Cytotoxicity against human Caco2 cells infected with SARS-COV-2 assessed as reduction in cell viability by celltiter-glo luminescent cell viability assay; assay type: cell-based; in short: as §1
SARS-CoV-2 [32] = experiment: Antiviral activity against SARS-COV 2 infected in human Caco-2 cells; assay type: functional, organism-based; conditions: Severe acute respiratory syndrome coronavirus 2, Caco-2
SARS-CoV-2 [33] = experiment: Antiviral activity against SARS-COV 2 infected in African green monkey Vero E6 cells; assay type: functional, organism-based; conditions: Severe acute respiratory syndrome coronavirus 2, Vero C1008
Vero C1008 = experiment: as §3; assay type: cell-based; conditions: chlorocebus sabaeus, vero c1008; in short: as §1
SARS-CoV-2 [34] = experiment: Antiviral activity against SARS-COV 2 infected in human Huh-7 cells; assay type: functional, organism-based; conditions: Severe acute respiratory syndrome coronavirus 2, Huh-7
Huh-7 = experiment: Cytotoxicity against human Huh-7 cells infected with SARS-COV-2 assessed as reduction in cell viability by celltiter-glo luminescent cell viability assay; assay type: cell-based; conditions: huh-7; in short: as §1
Calu-3 = experiment: as §4; assay type: cell-based; conditions: calu-3; in short: as §1
[35] = Selectivity index, ratio of CC50 for human Huh-7 cells infected with SARS-COV-2 to IC50 for SARS-COV 2 infected in human Huh-7; assay type: toxicity; conditions: read-out: Selectivity Index

NC(=O)c1ncn([C@@H]2O[C@H](CO)[C@@H](O)[C@H]2O)n1 [RIBAVIRIN]
pIC50 (Influenza A virus [1]): 4.43
selectivity ratio at 48 h [2]: 30
CC50 [3]: 200 µM
pIC50 (dengue virus type 2 [4]): 5.39
selectivity ratio [5]: > 1.3
CC50 at 24 h [6]: > 50 µM
selectivity ratio at 72 h [7]: 50
CC50 at 24 h [8]: > 50 µM
selectivity ratio at 48 h [9]: 21
pIC50 (Zika virus [10]): 5.36
pIC50 (Zika virus [11]): 5.42
selectivity ratio at 72 h [12]: 45
CC50 [13]: > 400 µM
selectivity ratio at 72 h [14]: 53
pIC50 (dengue virus type 2 [15]): 5.12
pIC50 (SARS-CoV-2 [16]): 3.96
selectivity ratio at 72 h [17]: 49
pIC50 (Influenza A virus [18]): 5.02
pIC50 (West Nile virus [19]): 5.02
selectivity ratio at 72 h [20]: 91
pIC50 (Zika virus [21]): 5.66
selectivity ratio at 72 h [22]: 26
pIC50 (West Nile virus [23]): 5.17

CN(C)C(=O)COC(=O)Cc1ccc(OC(=O)c2ccc(NC(=N)N)cc2)cc1 [CAMOSTAT]
pIC50 (SARS-CoV-2 [24]): 6.09
selectivity ratio [25]: 243
CC50 [26]: 200 µM
pIC50 (SARS-CoV-2 [27]): 7.40

CCC(CC)COC(=O)[C@H](C)N[P@](=O)(OC[C@H]1O[C@@](C#N)(c2ccc3c(N)ncnn23)[C@H](O)[C@@H]1O)Oc1ccccc1 [REMDESIVIR]
pIC50 (SARS-CoV-2 [28]): 8.00
pIC50 (SARS-CoV-2 [29]): 8.40
pIC50 (SARS-CoV-2 [24]): 6.96
selectivity ratio [30]: 28
selectivity ratio [31]: 8000
CC50 (Caco-2): 80 µM
selectivity ratio [25]: 882
pIC50 (SARS-CoV-2 [32]): 6.42
pIC50 (SARS-CoV-2 [33]): 4.57
CC50 (Vero C1008): 166 µM
pIC50 (SARS-CoV-2 [34]): 8.70
CC50 (Huh-7): 77 µM
CC50 (Calu-3): 97 µM
pIC50 (SARS-CoV-2 [16]): 5.22
selectivity ratio [35]: 19200
